Laboratory results from ChEMBL document CHEMBL3763086, “Salicylanilide N-monosubstituted carbamates: Synthesis and in vitro antimicrobial activity” (2016).
Converted amounts (≈) assume the structure as drawn.

Assays:
Type in all cases: functional
Nakaseomyces glabratus [1] = experiment: Antifungal activity against Candida glabrata 20/I after 48 hrs by microbroth dilution method
[2] = system: Trichophyton mentagrophytes; experiment: Antifungal activity against Trichophyton mentagrophytes 445 after 72 hrs by microbroth dilution method; details: Trichophyton mentagrophytes, 445, 72 h
Staphylococcus aureus [3] = experiment: Antibacterial activity against Staphylococcus aureus CCM 4516/08 after 24 hrs by microbroth dilution method; details: CCM 4516/08, 24 h
Method in brief: (§1)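 Microbroth dilution modified per M07-A07 in Mueller-Hinton broth, pH 7.4 (±0.2). Inoculum in sterile water adjusted to 0.5 McFarland. MIC taken as growth reduction of at least 90% (IC90) versus control, read visually and at 540 nm after 24 and 48 h incubation in the dark.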

Staphylococcus aureus [4] = experiment: Antibacterial activity against methicillin-resistant Staphylococcus aureus H 5996/08 after 24 hrs by microbroth dilution method; details: H 5996/08, 24 h
Method in brief: (§2)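 Microdilution broth method modified after M07-A07 in Mueller-Hinton broth adjusted to pH 7.4 (±0.2). Inoculum prepared in sterile water to 0.5 McFarland (1.5 × 10^8 CFU/mL). MIC taken as growth reduction versus control (IC95 per table header), read visually and spectrophotometrically at 540 nm after 24 and 48 h incubation in the dark.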

[5] = system: Staphylococcus epidermidis; experiment: Antibacterial activity against Staphylococcus epidermidis H 6966/08 after 48 hrs by microbroth dilution method; details: H 6966/08, 48 h; method in brief: as §1
Candida albicans [6] = experiment: Antifungal activity against Candida albicans ATCC 44859 after 24 hrs by microbroth dilution method; details: ATCC 44859, 24 h
Candida tropicalis [7] = experiment: Antifungal activity against Candida tropicalis 156 after 48 hrs by microbroth dilution method; details: Candida tropicalis, 156, 48 h
Nakaseomyces glabratus [8] = experiment: Antifungal activity against Candida glabrata 20/I after 24 hrs by microbroth dilution method
Klebsiella pneumoniae [9] = experiment: Antibacterial activity against Klebsiella pneumoniae D 11750/08 after 48 hrs by microbroth dilution method; details: D 11750/08, 48 h; method in brief: as §1
Klebsiella pneumoniae [10] = experiment: Antibacterial activity against ESBL-positive Klebsiella pneumoniae J 14368/08 after 24 hrs by microbroth dilution method; details: J 14368/08, 24 h; method in brief: as §1
Staphylococcus aureus [11] = experiment: Antibacterial activity against Staphylococcus aureus CCM 4516/08 after 48 hrs by microbroth dilution method; details: CCM 4516/08, 48 h; method in brief: as §2
Klebsiella pneumoniae [12] = experiment: Antibacterial activity against Klebsiella pneumoniae D 11750/08 after 24 hrs by microbroth dilution method; details: D 11750/08, 24 h; method in brief: as §1
[13] = system: Staphylococcus epidermidis; experiment: Antibacterial activity against Staphylococcus epidermidis H 6966/08 after 24 hrs by microbroth dilution method; details: H 6966/08, 24 h; method in brief: as §1
Enterococcus sp. [14] = experiment: Antibacterial activity against Enterococcus sp. J 14365/08 after 24 hrs by microbroth dilution method; details: J 14365/08, 24 h; method in brief: as §1
Candida tropicalis [15] = experiment: Antifungal activity against Candida tropicalis 156 after 24 hrs by microbroth dilution method; details: Candida tropicalis, 156, 24 h
Trichosporon asahii [16] = experiment: Antifungal activity against Trichosporon asahii 1188 after 24 hrs by microbroth dilution method; details: Trichosporon asahii, 1188, 24 h
Escherichia coli [17] = experiment: Antibacterial activity against Escherichia coli CCM 4517 after 24 hrs by microbroth dilution method; details: CCM 4517, 24 h; method in brief: as §1
Lichtheimia corymbifera [18] = experiment: Antifungal activity against Absidia corymbifera 272 after 24 hrs by microbroth dilution method; details: Lichtheimia corymbifera, 272, 24 h
Lichtheimia corymbifera [19] = experiment: Antifungal activity against Absidia corymbifera 272 after 48 hrs by microbroth dilution method; details: Lichtheimia corymbifera, 272, 48 h
Trichosporon asahii [20] = experiment: Antifungal activity against Trichosporon asahii 1188 after 48 hrs by microbroth dilution method; details: Trichosporon asahii, 1188, 48 h
Escherichia coli [21] = experiment: Antibacterial activity against Escherichia coli CCM 4517 after 48 hrs by microbroth dilution method; details: CCM 4517, 48 h; method in brief: as §1
Candida albicans [22] = experiment: Antifungal activity against Candida albicans ATCC 44859 after 48 hrs by microbroth dilution method; details: ATCC 44859, 48 h
Pichia kudriavzevii [23] = experiment: Antifungal activity against Candida krusei E28 after 24 hrs by microbroth dilution method; details: E28, 24 h
Pichia kudriavzevii [24] = experiment: Antifungal activity against Candida krusei E28 after 48 hrs by microbroth dilution method; details: E28, 48 h
Enterococcus sp. [25] = experiment: Antibacterial activity against Enterococcus sp. J 14365/08 after 48 hrs by microbroth dilution method; details: J 14365/08, 48 h; method in brief: as §1
Staphylococcus aureus [26] = experiment: Antibacterial activity against methicillin-resistant Staphylococcus aureus H 5996/08 after 48 hrs by microbroth dilution method; details: H 5996/08, 48 h; method in brief: as §2
[27] = system: Trichophyton mentagrophytes; experiment: Antifungal activity against Trichophyton mentagrophytes 445 after 120 hrs by microbroth dilution method; details: Trichophyton mentagrophytes, 445, 120 h
Klebsiella pneumoniae [28] = experiment: Antibacterial activity against ESBL-positive Klebsiella pneumoniae J 14368/08 after 48 hrs by microbroth dilution method; details: J 14368/08, 48 h; method in brief: as §1

SMILES	MIC (Nakaseomyces glabratus [1])	MIC [2]	MIC (Staphylococcus aureus [3])	MIC (Staphylococcus aureus [4])	MIC [5]	MIC (Candida albicans [6])	MIC (Candida tropicalis [7])	MIC (Nakaseomyces glabratus [8])	MIC (Klebsiella pneumoniae [9])	MIC (Klebsiella pneumoniae [10])	MIC (Staphylococcus aureus [11])	MIC (Klebsiella pneumoniae [12])	MIC [13]	MIC (Enterococcus sp. [14])	MIC (Candida tropicalis [15])	MIC (Trichosporon asahii [16])	MIC (Escherichia coli [17])	MIC (Lichtheimia corymbifera [18])	MIC (Lichtheimia corymbifera [19])	MIC (Trichosporon asahii [20])	further results
O=C(NC1CCCCC1)Oc1ccc(Cl)cc1C(=O)Nc1ccc(F)cc1	> 125 µM	1.95 µM (≈ 0.762 µg/mL)	15.6 µM (≈ 6.1 µg/mL)	31.2 µM (≈ 12.2 µg/mL)	7.81 µM (≈ 3.05 µg/mL)	> 125 µM	> 125 µM	125 µM (≈ 48.9 µg/mL)	> 125 µM	62.5 µM (≈ 24.4 µg/mL)	15.6 µM (≈ 6.1 µg/mL)	> 125 µM	7.81 µM (≈ 3.05 µg/mL)	> 125 µM	> 125 µM	62.5 µM (≈ 24.4 µg/mL)	> 125 µM	125 µM (≈ 48.9 µg/mL)	> 125 µM	> 125 µM	MIC (Escherichia coli [21]): > 125 µM; MIC (Candida albicans [22]): > 125 µM; MIC (Pichia kudriavzevii [23]): > 125 µM; MIC (Pichia kudriavzevii [24]): > 125 µM; MIC (Enterococcus sp. [25]): > 125 µM; MIC (Staphylococcus aureus [26]): 31.2 µM (≈ 12.2 µg/mL); MIC [27]: 1.95 µM (≈ 0.762 µg/mL); MIC (Klebsiella pneumoniae [28]): 62.5 µM (≈ 24.4 µg/mL)
O=C(Nc1ccccc1)Oc1ccc(Cl)cc1C(=O)Nc1ccc(F)cc1	> 250 µM	3.9 µM (≈ 1.5 µg/mL)	7.81 µM (≈ 3.01 µg/mL)	7.81 µM (≈ 3.01 µg/mL)	7.81 µM (≈ 3.01 µg/mL)	> 250 µM	> 250 µM	> 250 µM	250 µM (≈ 96.2 µg/mL)	250 µM (≈ 96.2 µg/mL)	7.81 µM (≈ 3.01 µg/mL)	250 µM (≈ 96.2 µg/mL)	7.81 µM (≈ 3.01 µg/mL)	250 µM (≈ 96.2 µg/mL)	> 250 µM	> 250 µM	> 500 µM	> 250 µM	> 250 µM	> 250 µM	MIC (Escherichia coli [21]): > 500 µM; MIC (Candida albicans [22]): > 250 µM; MIC (Pichia kudriavzevii [23]): > 250 µM; MIC (Pichia kudriavzevii [24]): > 250 µM; MIC (Enterococcus sp. [25]): 250 µM (≈ 96.2 µg/mL); MIC (Staphylococcus aureus [26]): 7.81 µM (≈ 3.01 µg/mL); MIC [27]: 15.6 µM (≈ 6.01 µg/mL); MIC (Klebsiella pneumoniae [28]): 250 µM (≈ 96.2 µg/mL)
